Data on two compounds can be found in ChEMBL document CHEMBL1142077, “Inhibition of Plasmodium falciparum oocyst production by membrane-permeant cysteine protease inhibitor E64d” (2007).

Active and inactive are the calls of the source. The rule behind the calls is not given here.

For test [1], the system named is Plasmodium falciparum. Put plainly: Inhibition of Pfs230 processing after 1 hrs in Plasmodium falciparum 3D7 at 100 uM in emergence medium. It is filed as functional, organism-based. In a few lines:
(§1)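 Mature stage V 3D7 gametocytes preincubated 1 h at 37°C in complete RPMI 1640 with inhibitor or DMSO (saponin 0.001% present or absent during this incubation). Cells then pelleted and resuspended in an equal volume of emergence medium (10 µM xanthurenic acid, glucose, NaCl, 8 mM Tris-Cl pH 8.2) at RT. Medium harvested after 1 h and clarified by centrifugation. Readout: immunoblot with Pfs230 region A (aa 304–378) antibodies, scoring 47-kDa and 35-kDa fragments.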

Test [2] has as its system Plasmodium falciparum. Put plainly: Inhibition of Pfs230 processing after 1 hrs in Plasmodium falciparum 3D7 at 10 uM in emergence medium. It counts as functional, organism-based. In a few lines: as §1
For test [3], the system named is Plasmodium falciparum. Nature of the test: Inhibition of Pfs230 processing after 1 hrs in Plasmodium falciparum 3D7 at 10 uM in emergence medium with 0.001% saponin. It is filed as functional, organism-based. An outline of the steps:
as §1

Test [4] relates to Plasmodium falciparum. Put plainly: Inhibition of exflagellation after 1 hrs in Plasmodium falciparum 3D7 at 10 uM in emergence medium. It counts as functional, organism-based. An outline of the steps:
(§2)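 Mature 3D7 gametocytes incubated 1 h with inhibitor or an equal volume of DMSO, then pelleted. Gametogenesis triggered by adding an equal volume of emergence medium (xanthurenic acid, pH 8.2, RT). Scored on Giemsa-stained thin smears before and 15 min after the stimulus (emergence), and by bright-field observation of exflagellation centers 15–30 min after the stimulus.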

For test [5], the system named is Plasmodium falciparum. Nature of the test: Inhibition of gametogenesis after 1 hrs in Plasmodium falciparum 3D7 at 10 uM in emergence medium. It counts as functional, organism-based. An outline of the steps:
as §2

For test [6], the system named is Plasmodium falciparum. Put plainly: Inhibition of oocyst production after 7 days in Anopheles stephensi SxK Nij fed human serum infected with Plasmodium falciparum 3D7 stage V gametocyte at 10 uM for 1 hr. It is filed as functional, organism-based. In a few lines:
(§3)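 Strain 3D7 stage V gametocyte cultures treated 1 h with inhibitor or DMSO, 0.3 ml pelleted onto 150 µl packed erythrocytes, supernatant replaced by 120 µl normal human serum with active complement; membrane feeder at 39°C, mosquitoes gorge 10 min, kept 7 days at 26°C, >80% humidity. Midguts mercurochrome-stained, oocysts counted; geometric mean per midgut versus DMSO control gives percent reduction; Kruskal-Wallis.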

Test [7] relates to Plasmodium falciparum. Put plainly: Inhibition of oocyst production after 7 days in Anopheles stephensi SxK Nij fed human serum infected with Plasmodium falciparum NF54 stage V gametocyte at 100 uM for 15 min. It counts as functional. In a few lines:
(§4)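 Isolate NF54 stage V gametocytes treated for stated times with 100 µM inhibitor or DMSO, pelleted onto packed erythrocytes in normal human serum with active complement, membrane-fed (39°C) to Anopheles stephensi SxK Nij for 10 min; mosquitoes kept 7 days at 26°C. Midguts mercurochrome-stained, oocysts counted, 16 to 20 mosquitoes per feeding; geometric mean oocysts per midgut versus control; Kruskal-Wallis.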

Test [8] deals with Plasmodium falciparum. Nature of the test: Gametocyte morphology as exflagellation after 15-30 min in Plasmodium falciparum 3D7 at 100 uM for 1hr in emergence medium. It is filed as functional, organism-based.
The subject of test [9] is Plasmodium falciparum. Put plainly: Inhibition of oocyst production after 7 days in Anopheles stephensi SxK Nij fed human serum infected with Plasmodium falciparum NF54 stage V gametocyte at 100 uM for 1 hr. It counts as functional. In a few lines:
as §4

The subject of test [10] is Plasmodium falciparum. Put plainly: Inhibition of gametogenesis after 1 hrs in Plasmodium falciparum 3D7 at 100 uM in emergence medium. It is filed as functional, organism-based.
Test [11] deals with Plasmodium falciparum. Nature of the test: Inhibition of oocyst production after 7 days in Anopheles stephensi SxK Nij fed human serum infected with Plasmodium falciparum NF54 stage V gametocyte at 100 uM for 30 min. It is filed as functional. In a few lines:
as §4

The subject of test [12] is Plasmodium falciparum. Nature of the test: Inhibition at day 7 of Plasmodium falciparum 3D7 oocyst production in human serum at 100 uM for 1 hrs prior to feeding Anopheles stephensi SxK Nij. It counts as functional. The note with it: 3D7, Serum. In a few lines:
as §3

On to `CC(C)C[C@H](NC(=O)C(CCc1ccccc1)NC(=O)CF)C(=O)NC(=O)N1CCOCC1` (some centres not stated), for which the result in test [1], in test [2], in [4] and in test [5] was inactive. Also, the outcome in test [3] was Active.
One may read the inhibition as the change of the read-out against control, counted positive when it falls. Low readings indicate a response near the control, high ones a response far below the control. For `CCOC(=O)[C@H]1O[C@@H]1C(=O)N[C@@H](CC(C)C)C(=O)NCCC(C)C` [ALOXISTATIN], the outcome in test [6], in test [8] and in test [10] was inactive. In addition, the inhibition at 100 µM is 79% in test [7], 100% in test [9], 98% in [11] and 81% in [12].
